Data as given in ChEMBL document CHEMBL4825779, “Sulfur Analogues of Tyrosine in the Development of Triazene Hybrid Compounds: A New Strategy against Melanoma” (ACS Med Chem Lett, 2021).
Values belong to the molecule of their own block, whether it stands above or below them.

Assays:
[1] = Selectivity index, ratio of IC50 for human HaCaT cells to IC50 for human MNT-1 cells by MTS assay
[2] = Toxicity in BALB/c mouse assessed as liver tissue index at 12 mg/kg, iv administered 3 times for 1 week and measured at 2 days post-last injection (reference value: 22 +/-1); format: organism-based; settings: in vivo, 216 h, time 9 day
[3] = Selectivity index, ratio of IC50 for human HaCaT cells to IC50 for human cells by MTS assay
[4] = test system: A-375; experiment: Cytotoxicity against human A-375 cells assessed as reduction in cell viability incubated for 72 hrs by MTS assay; format: functional, cell-based; settings: A-375, 72 h
In short: (§1)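 Cell lines: MNT-1 and A375 (human melanoma), B16F10 (murine melanoma) and HaCaT (human keratinocytes). Compounds incubated with cells for 72 h; IC50 reported in μM.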

[5] = Half life in 80% human plasma by HPLC analysis; format: ADME, cell-free
In short: (§2)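 Stability run at 37 °C in PBS pH 7.4 or 80% human plasma. HPLC followed loss of parent and appearance of hydrolysis products over at least 3 half-lives. Decay fitted pseudo-first-order: kobs taken as the slope of ln(concentration) vs time, and t1/2 calculated from kobs.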

[6] = 1-Octanol/phosphate buffer apparent partition coefficient, logP of the compound measured after 30 mins by HPLC analysis; format: physicochemical
[7] = Toxicity in BALB/c mouse assessed as lung tissue index at 12 mg/kg, iv administered 3 times for 1 week and measured at 2 days post-last injection (reference value: 8 +/-1); format: organism-based; settings: in vivo, 216 h, time 9 day
[8] = Cytotoxicity against human MNT-1 cells assessed as reduction in cell viability incubated for 72 hrs by MTS assay; format: functional, cell-based; settings: MNT-1, 72 h; in short: as §1
[9] = target: T1, Tyrosinase (Agaricus bisporus, UniProt O42713); experiment: Substrate activity at mushroom tyrosinase assessed as half-life of the compound by HPLC analysis; format: ADME
T1 sequence (O42713 whole entry): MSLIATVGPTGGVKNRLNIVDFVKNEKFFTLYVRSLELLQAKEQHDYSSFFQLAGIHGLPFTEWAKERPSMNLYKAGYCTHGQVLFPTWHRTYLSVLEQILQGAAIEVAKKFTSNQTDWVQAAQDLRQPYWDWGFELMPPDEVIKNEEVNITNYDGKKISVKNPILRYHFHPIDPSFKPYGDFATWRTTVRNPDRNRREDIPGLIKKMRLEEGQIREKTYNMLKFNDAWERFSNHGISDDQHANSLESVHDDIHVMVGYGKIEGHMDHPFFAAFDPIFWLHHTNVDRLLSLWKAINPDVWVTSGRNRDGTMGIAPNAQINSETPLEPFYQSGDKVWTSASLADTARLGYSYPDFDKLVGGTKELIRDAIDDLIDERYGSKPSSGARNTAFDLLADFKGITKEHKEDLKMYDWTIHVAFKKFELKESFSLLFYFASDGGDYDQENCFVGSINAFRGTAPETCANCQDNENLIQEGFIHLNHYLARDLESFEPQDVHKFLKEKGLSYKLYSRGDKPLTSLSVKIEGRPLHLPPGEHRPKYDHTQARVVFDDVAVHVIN
In short: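 Incubated with mushroom tyrosinase at 100 units/mL. Reaction followed by HPLC to derive substrate half-life (min).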

[10] = test system: B16-F10; experiment: Cytotoxicity against mouse B16-F10 cells assessed as reduction in cell viability incubated for 72 hrs by MTS assay; format: functional, cell-based; settings: B16-F10, 72 h; in short: as §1
[11] = test system: HaCaT; experiment: Cytotoxicity against human HaCaT cells assessed as reduction in cell viability incubated for 72 hrs by MTS assay; format: cell-based; in short: as §1
[12] = Selectivity index, ratio of IC50 for human HaCaT cells to IC50 for mouse B16-F10 cells by MTS assay; format: toxicity; settings: HaCaT cells and B16-F10 cells, read-out: Ratio IC50
In short: (§3)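 Human HaCaT keratinocytes and the melanoma line (human A375 or murine B16F10) were each incubated with compound for 72 h, and IC50 was determined in each line. Selectivity index is HaCaT IC50 divided by melanoma-line IC50.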

[13] = Hepatotoxicity in BALB/c mouse assessed as gamma-GT level in plasma at 12 mg/kg, iv administered 3 times for 1 week and measured at 2 days post-last injection (reference value: 47 +/-9 U/L); format: toxicity, organism-based; settings: in vivo, 216 h, time 9 day
In short: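 BALB/c mice dosed intravenously at 12 mg/kg, 3 times per week for 1 week. Vehicle: PBS plus Cremophor (5% p/v); controls received vehicle only. Behaviour checked daily. Animals killed 2 days after the last injection; blood collected for γ-GT, and organs weighed for tissue index.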

[14] = Toxicity in BALB/c mouse assessed as spleen tissue index at 12 mg/kg, iv administered 3 times for 1 week and measured at 2 days post-last injection (reference value: 6 +/-1); format: organism-based; settings: in vivo, 216 h, time 9 day
[15] = Haemolytic activity against human erythrocytes at 0.2 to 400 uM after 1 hr; format: ADME, cell-based, Erythrocyte; settings: dose 0.2-400 µM, read-out: Activity
In short: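 Human red blood cells exposed to compound at 0.2 to 400 μM for 1 h at 37 °C. Read-out: percentage hemolysis.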

[16] = Toxicity in BALB/c mouse assessed as kidney tissue index at 12 mg/kg, iv administered 3 times for 1 week and measured at 2 days post-last injection (reference value: 13 +/-1); format: organism-based; settings: in vivo, 216 h, time 9 day
[17] = Toxicity in BALB/c mouse assessed as heart tissue index at 12 mg/kg, iv administered 3 times for 1 week and measured at 2 days post-last injection (reference value: 7 +/-1); format: organism-based; settings: in vivo, 216 h, time 9 day
[18] = Half life of the compound in PBS buffer at pH 7.4 by HPLC analysis; format: physicochemical; in short: as §2
[19] = Selectivity index, ratio of IC50 for human HaCaT cells to IC50 for human A-375 cells by MTS assay; in short: as §3
[20] = target: T1, Tyrosinase; experiment: Drug metabolism assessed as mushroom tyrosinase-mediated drug oxidation by measuring 3-(4-cyanophenyl)-N-(2-(3,4-dioxocyclohexa-1,5-dienylthio)ethyl)-1-methyltriaz-2-ene-1-carboxamide formation measured after 2 hrs by HPLC analysis; format: ADME
[21] = target: T1, Tyrosinase; experiment: Drug metabolism assessed as mushroom tyrosinase-mediated drug oxidation by measuring compound 18c formation measured after 0.5 to 4 mins by HPLC analysis; format: ADME; settings: time 0.5-4 min
[22] = substrate: CN(/N=N/c1ccc(C#N)cc1)C(=O)NCCSc1ccc(O)cc1; experiment: (§4) Substrate activity at mushroom tyrosinase assessed as Km by Michaelis-Menten based analysis; format: ADME, Agaricus bisporus
[23] = substrate: Cc1ccc(/N=N/N(C)C(=O)NCCSc2ccc(O)cc2)cc1; experiment: as §4; format: ADME, Agaricus bisporus
[24] = substrate: CCOC(=O)c1ccc(/N=N/N(C)C(=O)NCCSc2ccc(O)cc2)cc1; experiment: as §4; format: ADME, Agaricus bisporus

half-life [5]: 1.27 days
logD at 0.5 h [6]: 4.08
half-life [9]: 3.7 min
half-life [18]: > 10 days
Molecule: CCOC(=O)c1ccc(/N=N/N(C)C(=O)NCCSc2ccc(O)cc2)cc1
Ratio IC50 [1]: 2
Activity_index [2]: 22
Ratio IC50 [3]: 2
IC50 [4]: 43.8 µM
Activity_index [7]: 8
IC50 [8]: 49.4 µM
IC50 [10]: 51 µM
IC50 [11]: > 100 µM
selectivity ratio [12]: 2
Activity [13]: 57 U/L
Activity_index [14]: 6
hemolysis at 1 h, up to 400 µM [15]: < 1%
Activity_index [16]: 13
Activity_index [17]: 7

half-life [5]: 3.69 days
logD at 0.5 h [6]: 4.21
half-life [9]: 1.9 min
half-life [18]: > 10 days
Molecule: Cc1ccc(/N=N/N(C)C(=O)NCCSc2ccc(O)cc2)cc1
Ratio IC50 [1]: 2
Ratio IC50 [3]: 2
IC50 [8]: 74.1 µM
IC50 [10]: 78.3 µM
IC50 [11]: > 130 µM
selectivity ratio [12]: 2

half-life [5]: 2.57 days
logD at 0.5 h [6]: 3.44
half-life [9]: 1 min
half-life [18]: > 10 days
Molecule: CC(=O)c1ccc(/N=N/N(C)C(=O)NCCSc2ccc(O)cc2)cc1
Ratio IC50 [1]: 2
Ratio IC50 [3]: 2
IC50 [8]: > 75 µM
IC50 [10]: > 75 µM
IC50 [11]: > 150 µM
selectivity ratio [12]: 2

half-life [5]: 3.08 days
logD at 0.5 h [6]: 3.49
half-life [9]: 0.5 min
Drug metabolism [20]: Metabolite_Notdetected
Drug metabolism [21]: Metabolite_Detected
half-life [18]: > 10 days
Molecule: CN(/N=N/c1ccc(C#N)cc1)C(=O)NCCSc1ccc(O)cc1
Ratio IC50 [1]: 2
Ratio IC50 [3]: 2
IC50 [8]: > 75 µM
IC50 [10]: > 75 µM
IC50 [11]: > 150 µM
selectivity ratio [12]: 2

More lines, now with the values behind:

Molecule: Cn1nnc2c(C(N)=O)ncn2c1=O [TEMOZOLOMIDE]
IC50 [4]: > 75 µM
IC50 [8]: > 75 µM
IC50 [10]: > 75 µM
IC50 [11]: > 75 µM

Molecule: NCCSc1ccc(O)cc1
Ratio IC50 [1]: >=3
IC50 [8]: 42.8 µM
IC50 [10]: > 75 µM
IC50 [11]: > 125 µM

Molecule: CC(=O)c1ccc(/N=N/N(C)C(=O)CCSc2ccc(O)cc2)cc1
Ratio IC50 [1]: 2
IC50 [4]: > 75 µM
half-life [5]: 0.204 days
IC50 [8]: > 75 µM
Ratio IC50 [19]: 2
IC50 [10]: > 75 µM
selectivity ratio [12]: 2
half-life [18]: 5.8 days

Molecule: CN=NNc1ccc(C#N)cc1
IC50 [8]: > 60 µM
IC50 [10]: > 60 µM
IC50 [11]: > 60 µM

B1: Tyrosinase (Agaricus bisporus) (protein)
chain: T1 sequence (O42713 whole entry)
Km [22]: 64 µM
Km [23]: 64 µM
Km [24]: 64 µM
